A selection: hits, their analogues and other compounds. The true share with any hit is near 1.9%.
HGIII-sPLA2 inh – human group III sPLA2 inhibitors, primary screen, biochemical, QFRET, BODIPY PC-A2 liposome substrate. inhibition, % at 12.2 µM. actives 0.56% (n = 370,000). Group 3 secretory phospholipase A2 (Homo sapiens), Q9NZ20. QFRET BODIPY PC-A2 liposome hydrolysis, fluorescence;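 active = inhibition above mean plus 3 SD of compounds lying within the high and low control bounds, cut at about 19% in these data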
PLCb3 inh – human PLC-beta3 inhibitors, primary screen, biochemical, fluorescence | Purified PLC-beta3, fluorogenic substrate | inhibition, % at 12.2 µM | AID 720704, 2013 | 1-phosphatidylinositol 4,5-bisphosphate phosphodiesterase beta-3 (Homo sapiens), Q01970 | actives 0.18% (n = 370,000); in the data active = inhibition above about 11%
Arr AP2 block – inhibitors of beta-arrestin/AP2 binding, primary screen, biochemical, GPCR trafficking, flow cytometry; beta-arrestin 1 C-terminal peptide binding to AP2 beta2-adaptin appendage (human); FITC-arrestin peptide / GST-AP2 beads; AP2 beta2 appendage carries R879A mutation; inhibition, % at 10 µM; actives 0.31% (n = 340,000); AID 504490, 2011;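 active = inhibition above a set limit, near 3 SD of compounds lacking own fluorescence, cut at about 54% in these data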
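Measured by: flow cytometry, FL1 (488/535 nm); Material: AP2 appendage R879A on GSH beads; Evaluation: percent response; Timing: pre-incubation 12 min, peptide binding 1 h, room temperature; Also added: 50 nM FITC-arrestin peptide; Medium: PBS with 0.05% Tween 20 and 0.1% BSA.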
procasp7 counter – procaspase-7 activators, primary screen, counter-screen for procaspase-3 activator project, biochemical, absorbance, HTS, human; actives 0.093% (n = 330,000); activation, % at 8.5 µM; Caspase-7 (Homo sapiens), P55210; recombinant procaspase-7, Ac-DEVD-pNA absorbance 405 nm; D23A/D198A/D206A triple mutant, cannot self-cleave; scale: DMSO 0, 5 µM enzyme 100;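 active = percent activation above the screen-wide mean plus 3 SD, cut at about 25% in these data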
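Assay system – Uncleavable procaspase-7 mutant enzyme · Quantity – 2 µM procaspase-7 mutant as dispensed · Times – 1 h preincubation, 2 h reaction · Dosing – single nominal 8.5 µM compound dose, 0.8% DMSO final · Buffer or medium – Zinc-free 50 mM HEPES buffer, pH 7.4, with NaCl and Triton X-100 · Detection – Epi-absorbance of released pNA at 405 nm, two timepoints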
PLC-gamma1 inh – PLC-gamma1 enzyme inhibitors, primary screen, biochemical, fluorescence, purified enzyme | inhibition, % at 12.2 µM | actives 0.84% (n = 370,000) | fluorogenic substrate | 1-phosphatidylinositol 4,5-bisphosphate phosphodiesterase gamma-1 (Homo sapiens), P19174
Target sequence (P19174 whole entry, looked up): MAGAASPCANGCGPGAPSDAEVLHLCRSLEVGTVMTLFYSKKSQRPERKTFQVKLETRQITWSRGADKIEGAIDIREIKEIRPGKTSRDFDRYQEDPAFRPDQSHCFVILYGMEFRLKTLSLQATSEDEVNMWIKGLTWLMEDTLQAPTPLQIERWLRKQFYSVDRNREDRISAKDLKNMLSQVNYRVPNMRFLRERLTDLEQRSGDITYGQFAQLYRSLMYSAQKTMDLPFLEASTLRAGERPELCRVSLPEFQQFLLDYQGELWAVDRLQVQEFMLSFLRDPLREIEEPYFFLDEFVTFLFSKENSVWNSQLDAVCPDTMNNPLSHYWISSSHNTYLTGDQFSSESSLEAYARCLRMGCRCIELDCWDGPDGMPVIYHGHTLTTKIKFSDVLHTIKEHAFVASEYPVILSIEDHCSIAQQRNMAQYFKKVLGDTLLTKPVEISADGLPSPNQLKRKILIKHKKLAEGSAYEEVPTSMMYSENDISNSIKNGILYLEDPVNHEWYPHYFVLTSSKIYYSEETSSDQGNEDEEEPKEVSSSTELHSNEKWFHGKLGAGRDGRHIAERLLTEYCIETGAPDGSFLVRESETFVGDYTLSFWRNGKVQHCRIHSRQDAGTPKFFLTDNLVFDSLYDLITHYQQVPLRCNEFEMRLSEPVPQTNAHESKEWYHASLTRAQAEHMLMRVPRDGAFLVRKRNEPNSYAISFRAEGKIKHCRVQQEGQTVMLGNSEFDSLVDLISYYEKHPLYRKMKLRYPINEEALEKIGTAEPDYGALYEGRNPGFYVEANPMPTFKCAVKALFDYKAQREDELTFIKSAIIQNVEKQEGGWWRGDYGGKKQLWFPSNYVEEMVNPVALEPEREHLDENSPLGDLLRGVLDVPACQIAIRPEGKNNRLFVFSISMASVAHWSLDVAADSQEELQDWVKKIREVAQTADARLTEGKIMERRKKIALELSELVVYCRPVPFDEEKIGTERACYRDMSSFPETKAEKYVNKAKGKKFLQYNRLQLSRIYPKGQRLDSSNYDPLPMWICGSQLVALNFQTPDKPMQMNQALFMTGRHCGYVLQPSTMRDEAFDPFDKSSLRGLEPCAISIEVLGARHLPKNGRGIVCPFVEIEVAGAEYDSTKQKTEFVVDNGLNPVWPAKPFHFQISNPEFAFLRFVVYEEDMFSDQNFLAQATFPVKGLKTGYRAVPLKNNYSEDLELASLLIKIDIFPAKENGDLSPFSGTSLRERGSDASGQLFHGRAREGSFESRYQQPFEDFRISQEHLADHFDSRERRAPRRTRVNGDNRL
procasp3 activ – activators of human procaspase-3 D3A mutant, primary screen, biochemical, absorbance, PC-3 D3A mutant, single concentration | Caspase-3 (Homo sapiens), P42574 | recombinant procaspase-3 D3A, Ac-DEVD-pNA absorbance 405 nm | activation, % at 8.5 µM | actives 0.11% (n = 330,000) | AID 463141, 2010;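 active = activation above the mean of all tested compounds plus 3 SD, cut at about 21% in these data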
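material = Procaspase-3 D3A mutant | probe or stimulus = Ac-DEVD-pNA | compound = single dose, 8.5 µM nominal compound, 0.8% DMSO | timing = 1 h preincubation, 2 h reaction | measured by = 405 nm absorbance of p-nitroaniline, reads at 0 and 120 min | benchmarks = DMSO-only low control, 5 µM PC-3 D3A high control | repeats = singlicate, each compound tested once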
PLCgamma1 ctr – PLC-gamma1 enzyme inhibitors, counter-screen for PLC-beta3 inhibitor project, biochemical, fluorescence; shares compounds with PLC-gamma1 inh; purified PLC-gamma1, fluorogenic substrate; inhibition, % at 12.3 µM; actives 3.1% (n = 3,300); AID 743258, 2014
PLCbeta3 conf – PLC-beta3 inhibitor confirmation, biochemical, fluorescence, purified enzyme; shares compounds with PLC-gamma1 inh; fluorogenic substrate fluorescence; inhibition, % at 12.3 µM; actives 1% (n = 3,300); AID 743261, 2014; in the data active = inhibition above about 11%
Numbers stand for hits. Cut-off read from the data, not from the text of the source, unless noted: active = inhibition above about 9.5%; inactive = the rest.

Screening CN(C)c1nc(Oc2ccc(=O)n(-c3ccccc3)n2)nc(N2CCOCC2)n1 returned HGIII-sPLA2 inh inactive, PLCb3 inh inactive, Arr AP2 block inactive, procasp7 counter inactive, PLC-gamma1 inh 13, procasp3 activ inactive, PLCgamma1 ctr inactive and PLCbeta3 conf inactive.
COc1ccc(-n2nc(C(=O)Nc3ccc4c(c3)OCO4)c3c4ccccc4n(C)c3c2=O)cc1 was read as HGIII-sPLA2 inh inactive, PLCb3 inh inactive, Arr AP2 block inactive, procasp7 counter inactive, PLC-gamma1 inh 12, procasp3 activ inactive, PLCgamma1 ctr inactive and PLCbeta3 conf inactive.
`O=C(O/N=C1\CCCc2ccccc21)c1cccc(Cl)c1` gave HGIII-sPLA2 inh inactive, PLCb3 inh 11.1, Arr AP2 block inactive, procasp7 counter inactive, PLC-gamma1 inh 9.6, procasp3 activ inactive, PLCgamma1 ctr inactive and PLCbeta3 conf inactive.
`CCOC(=O)c1c(C)n(-c2ccc(C)cc2)c2c(CC(C)=O)c(Br)c(OC)c(O)c12` gave HGIII-sPLA2 inh inactive, PLCb3 inh inactive, Arr AP2 block inactive, procasp7 counter inactive, PLC-gamma1 inh 10, procasp3 activ inactive, PLCgamma1 ctr inactive and PLCbeta3 conf inactive.
For Cc1nc(NCc2ccccc2)sc1C(=O)Nc1ccccc1 the results were HGIII-sPLA2 inh inactive, PLCb3 inh inactive, Arr AP2 block inactive, procasp7 counter inactive, PLC-gamma1 inh inactive and procasp3 activ inactive.
`O=C(CNC(=O)C1CCCCC1)Nc1ccccc1Cl` gave HGIII-sPLA2 inh inactive, PLCb3 inh inactive, Arr AP2 block inactive, procasp7 counter inactive, PLC-gamma1 inh inactive and procasp3 activ inactive.
For Cc1ncc([N+](=O)[O-])n1CCOC(=O)NC(NCc1ccccc1)C(Cl)(Cl)Cl (stereo not drawn) the results were HGIII-sPLA2 inh inactive, PLCb3 inh inactive, Arr AP2 block inactive, procasp7 counter inactive, PLC-gamma1 inh inactive and procasp3 activ inactive.
`CN(C)c1ncnc2c1ncn2[C@H]1CN(CCN2CCOCC2)C[C@@H](CO)O1` gave HGIII-sPLA2 inh inactive, PLCb3 inh inactive, PLC-gamma1 inh 11, PLCgamma1 ctr inactive and PLCbeta3 conf inactive.
Screening O=C(NCc1cccnc1)Nc1ccc(Cl)c(Cl)c1 returned HGIII-sPLA2 inh inactive, PLCb3 inh inactive, Arr AP2 block inactive, procasp7 counter inactive, PLC-gamma1 inh 9.6, procasp3 activ inactive, PLCgamma1 ctr inactive and PLCbeta3 conf inactive.
For CCOc1cc(NC(=O)C2CC2)c(OCC)cc1NC(=O)c1ccccc1OCC the results were HGIII-sPLA2 inh inactive, PLCb3 inh inactive, Arr AP2 block inactive, procasp7 counter inactive, PLC-gamma1 inh inactive and procasp3 activ inactive.
`O=C1/C(=C/c2ccco2)CCc2ccccc21` gave HGIII-sPLA2 inh inactive, PLCb3 inh inactive, Arr AP2 block inactive, procasp7 counter inactive, PLC-gamma1 inh inactive and procasp3 activ inactive.
For COc1cccc(OC(C)CCN2CCC(C(O)(c3ccccc3)c3ccccc3)CC2)c1 (stereo not drawn) the results were HGIII-sPLA2 inh inactive, PLCb3 inh inactive and PLC-gamma1 inh inactive.
`Cc1cccc(C(=O)N/N=C/c2ccc(OC3CSC3)cc2)c1` gave HGIII-sPLA2 inh inactive, PLCb3 inh inactive, Arr AP2 block inactive, procasp7 counter inactive, PLC-gamma1 inh inactive and procasp3 activ inactive.
`Cn1c(=O)[nH]c(=O)c2c1ncn2CCN1CCOCC1` gave HGIII-sPLA2 inh inactive, PLCb3 inh 11, Arr AP2 block inactive, procasp7 counter inactive, PLC-gamma1 inh inactive, procasp3 activ inactive, PLCgamma1 ctr inactive and PLCbeta3 conf inactive.
`Cc1cnc2ccc(F)cc2c1` gave HGIII-sPLA2 inh inactive, PLCb3 inh inactive, PLC-gamma1 inh 12, PLCgamma1 ctr inactive and PLCbeta3 conf inactive.
CN1C(=O)c2cc(NC(=O)Nc3ccccc3F)ccc2OC[C@H]2O[C@@H](CC(=O)NCc3ccc(-c4ccccc4)cc3)CC[C@@H]21 was read as HGIII-sPLA2 inh inactive, PLCb3 inh inactive, PLC-gamma1 inh 12.1, PLCgamma1 ctr 13.2 and PLCbeta3 conf 11.6.
Screening CCCOc1cccc(/C=N/NC(=O)c2csc(C)c2C)c1 returned HGIII-sPLA2 inh inactive, PLCb3 inh inactive, Arr AP2 block inactive, procasp7 counter inactive, PLC-gamma1 inh 11, procasp3 activ inactive, PLCgamma1 ctr inactive and PLCbeta3 conf inactive.
Screening CC(=O)NC1(C(F)(F)F)N=C2SCCN2C1=O (stereo not drawn) returned HGIII-sPLA2 inh inactive, PLCb3 inh inactive, Arr AP2 block inactive, procasp7 counter inactive, PLC-gamma1 inh inactive and procasp3 activ inactive.
For Cc1cccc(C(=O)Oc2coc(CSc3nnc(NC(=O)C4CC4)s3)cc2=O)c1 the results were HGIII-sPLA2 inh inactive, PLCb3 inh inactive, Arr AP2 block inactive, procasp7 counter inactive, PLC-gamma1 inh inactive and procasp3 activ inactive.
COc1ccc(CNc2nc(NCc3ccc(OC)cc3)c3[nH]cnc3n2)cc1 was read as HGIII-sPLA2 inh inactive, PLCb3 inh inactive, procasp7 counter inactive, PLC-gamma1 inh 11.8, procasp3 activ inactive, PLCgamma1 ctr inactive and PLCbeta3 conf inactive.
Screening N#CC1=C(N)Oc2c(ccc3ccccc23)C1c1cccs1 (stereo not drawn) returned procasp7 counter inactive and procasp3 activ inactive.

Source: PubChem
